In ChEMBL document CHEMBL5705886, “GSK1070916, a potent Aurora B/C kinase inhibitor with broad antitumor activity in tissue culture cells and human tumor xenograft models” (Mol Cancer Ther, 2009):
The source made the active and inactive calls. No cut-off for these calls is given here.

Experiments:
[1] = system: 786-0; assay: Antiproliferative activity against human 786-0 cells assessed as inhibition of cell viability measured for 6 to 7 days by cell titer glo assay; format: functional, cell-based
Procedure, shortened: (§1)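 Tumor lines plated in recommended growth media, overnight at 37°C, 5% CO2, then given serial dilutions; a T=0 plate read with CellTiter-Glo at dosing. After 6–7 d of exposure, viability read by CellTiter-Glo luminescence. No-cell wells subtracted, data expressed as % of DMSO control.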

[2] = system: U2OS; assay: Antiproliferative activity against human U2OS cells assessed as inhibition of cell viability measured for 6 to 7 days by cell titer glo assay; format: functional, cell-based
[3] = system: EB-3; assay: Antiproliferative activity against human EB-3 cells assessed as inhibition of cell viability measured for 6 to 7 days by cell titer glo assay; format: functional, cell-based; procedure, shortened: as §1
[4] = Antiproliferative activity against human Kasumi-2 cells assessed as inhibition of cell viability measured for 6 to 7 days by cell titer glo assay; format: functional, cell-based
Procedure, shortened: (§2)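 Cells seeded in recommended growth medium, incubated overnight at 37°C in 5% CO2, then exposed to serial dilutions of inhibitor for 6–7 d. A parallel plate was read with CellTiter-Glo at compound addition as a T=0 value. The luminescent viability readout had no-cell background subtracted and was expressed as % of DMSO control.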

[5] = system: WiDr; assay: Antiproliferative activity against human WiDr cells assessed as inhibition of cell viability measured for 6 to 7 days by cell titer glo assay; format: functional, cell-based
[6] = system: A498; assay: Antiproliferative activity against human A498 cells assessed as inhibition of cell viability measured for 6 to 7 days by cell titer glo assay; format: functional, cell-based; procedure, shortened: as §1
[7] = Antiproliferative activity against human OCI-M1 cells assessed as inhibition of cell viability measured for 6 to 7 days by cell titer glo assay; format: functional, cell-based
Procedure, shortened: (§3)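 Cells seeded in recommended growth medium, held overnight at 37°C in 5% CO2, then exposed to serial dilutions of inhibitor for 6–7 d. A time-zero plate was read with CellTiter-Glo at dosing. Luminescent viability read at the end. No-cell wells subtracted as background, data expressed as percent of DMSO control.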

[8] = system: MCF7; assay: Antitumor activity in human MCF7 cells xenografted in SCID mouse assessed as reduction in tumor growth at 50 to 100 mg/kg, ip administered once daily for 5 consecutive days with 2 days off scheduled for 3 cycles measured upto 60 days; format: functional, organism-based; details: dose 50-100 mg/kg, time <= 60.0 day
[9] = Antiproliferative activity against human SKO-007 cells assessed as inhibition of cell viability measured for 6 to 7 days by cell titer glo assay; format: functional, cell-based; procedure, shortened: as §3
[10] = system: COLO 320DM; assay: Antiproliferative activity against human COLO 320DM cells assessed as inhibition of cell viability measured for 6 to 7 days by cell titer glo assay; format: functional, cell-based; procedure, shortened: as §1
[11] = system: GDM-1; assay: Antiproliferative activity against human GDM-1 cells assessed as inhibition of cell viability measured for 6 to 7 days by cell titer glo assay; format: functional, cell-based; procedure, shortened: as §1
[12] = system: NB-4; assay: Antiproliferative activity against human NB4 cells assessed as inhibition of cell viability measured for 6 to 7 days by cell titer glo assay; format: functional, cell-based; procedure, shortened: as §2
[13] = system: HCT-116; assay: Antiproliferative activity against human HCT-116 cells assessed as inhibition of cell viability measured for 6 to 7 days by cell titer glo assay; format: functional, cell-based; procedure, shortened: as §1
[14] = Antiproliferative activity against human CRO-AP5 cells assessed as inhibition of cell viability measured for 6 to 7 days by cell titer glo assay; format: functional, cell-based; procedure, shortened: as §1
[15] = system: CRO-AP2; assay: Antiproliferative activity against human CRO-AP2 cells assessed as inhibition of cell viability measured for 6 to 7 days by cell titer glo assay; format: functional, cell-based; procedure, shortened: as §1
[16] = system: K562; assay: Antiproliferative activity against human K562 cells assessed as inhibition of cell viability measured for 6 to 7 days by cell titer glo assay; format: functional, cell-based; procedure, shortened: as §2
[17] = Antiproliferative activity against human SKW-3 cells assessed as inhibition of cell viability measured for 6 to 7 days by cell titer glo assay; format: functional, cell-based; details: SKW3; procedure, shortened: as §3
[18] = Toxicity in SCID nude mouse xenografted with human COLO 205 cells assessed as drug tolerance at 25 to 100 mg/kg, ip administered once daily for 5 consecutive days with 2 days off scheduled for 2 cycles measured upto 60 days; format: organism-based; details: in vivo, 1440 h, dose 25-100 mg/kg, time 60 day
[19] = system: RL; assay: Antiproliferative activity against human RL cells assessed as inhibition of cell viability measured for 6 to 7 days by cell titer glo assay; format: functional, cell-based; procedure, shortened: as §3
[20] = system: J-RT3-T3-5; assay: Antiproliferative activity against human J-RT3-T3-5 cells assessed as inhibition of cell viability measured for 6 to 7 days by cell titer glo assay; format: functional, cell-based; procedure, shortened: as §2
[21] = system: DB; assay: Antiproliferative activity against human DB cells assessed as inhibition of cell viability measured for 6 to 7 days by cell titer glo assay; format: functional, cell-based; procedure, shortened: as §1
[22] = system: Raji; assay: Antiproliferative activity against human Raji cells assessed as inhibition of cell viability measured for 6 to 7 days by cell titer glo assay; format: functional, cell-based; procedure, shortened: as §3
[23] = system: ML-2; assay: Antiproliferative activity against human ML-2 cells assessed as inhibition of cell viability measured for 6 to 7 days by cell titer glo assay; format: functional, cell-based; procedure, shortened: as §2
[24] = Antiproliferative activity against human CEM/C1 cells assessed as inhibition of cell viability measured for 6 to 7 days by cell titer glo assay; format: functional, cell-based; procedure, shortened: as §1
[25] = system: HN5; assay: Antiproliferative activity against human HN5 cells assessed as inhibition of cell viability measured for 6 to 7 days by cell titer glo assay; format: functional, cell-based; procedure, shortened: as §2
[26] = Toxicity in SCID nude mouse xenografted with human HCT-116 cells assessed as body weight loss at 25 to 100 mg/kg, ip administered once daily for 5 consecutive days with 2 days off scheduled for 3 cycles measured upto 60 days relative to control; format: organism-based; details: in vivo, 1440 h, dose 25-100 mg/kg, time < 60 day
[27] = molecular target: Aurora kinase C (Homo sapiens) (UniProt Q9UQB9); assay: Binding affinity to Aurora C (unknown origin) assessed as dissociation half life
Aurora kinase C (Homo sapiens), sequence (Q9UQB9 whole entry): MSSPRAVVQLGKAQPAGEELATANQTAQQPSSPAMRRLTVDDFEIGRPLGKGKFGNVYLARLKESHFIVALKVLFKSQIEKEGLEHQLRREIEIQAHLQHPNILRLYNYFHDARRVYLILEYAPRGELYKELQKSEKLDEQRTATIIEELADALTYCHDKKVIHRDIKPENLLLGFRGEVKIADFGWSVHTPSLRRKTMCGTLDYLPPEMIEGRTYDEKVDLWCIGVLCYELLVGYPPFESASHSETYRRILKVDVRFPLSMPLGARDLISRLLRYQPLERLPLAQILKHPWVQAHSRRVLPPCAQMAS

[28] = Toxicity in SCID nude mouse xenografted with human NCI-H460 cells assessed as body weight loss at 25 to 100 mg/kg, ip administered once daily for 5 consecutive days with 2 days off scheduled for 3 cycles measured upto 60 days relative to control; format: organism-based; details: in vivo, 1440 h, dose 25-100 mg/kg, time < 60 day
[29] = Antiproliferative activity against human EM-3 cells assessed as inhibition of cell viability measured for 6 to 7 days by cell titer glo assay; format: functional, cell-based; procedure, shortened: as §1
[30] = system: SW48; assay: Antiproliferative activity against human SW48 cells assessed as inhibition of cell viability measured for 6 to 7 days by cell titer glo assay; format: functional, cell-based; procedure, shortened: as §3
[31] = system: NU-DUL-1; assay: Antiproliferative activity against human NU-DUL-1 cells assessed as inhibition of cell viability measured for 6 to 7 days by cell titer glo assay; format: functional, cell-based; procedure, shortened: as §3
[32] = system: NCI-H1155; assay: Antiproliferative activity against human NCI-H1155 cells assessed as inhibition of cell viability measured for 6 to 7 days by cell titer glo assay; format: functional, cell-based; procedure, shortened: as §2
[33] = system: ARH-77; assay: Antiproliferative activity against human ARH-77 cells assessed as inhibition of cell viability measured for 6 to 7 days by cell titer glo assay; format: functional, cell-based; procedure, shortened: as §1
[34] = system: COLO 201; assay: Antiproliferative activity against human COLO201 cells assessed as inhibition of cell viability measured for 6 to 7 days by cell titer glo assay; format: functional, cell-based; procedure, shortened: as §1
[35] = system: NCI-H460; assay: Antitumor activity in human NCI-H460 cells xenografted in nude mouse assessed as reduction in tumor growth at 25 to 100 mg/kg, ip administered once daily for 5 consecutive days with 2 days off scheduled for 3 cycles measured upto 60 days; details: dose 25-100 mg/kg, time 60.0 day

CCn1cc(-c2ccnc3[nH]c(-c4cccc(CN(C)C)c4)cc23)c(-c2ccc(NC(=O)N(C)C)cc2)n1 [GSK-1070916]
EC50 [1]: 57 nM
EC50 [2]: 34 nM
EC50 [3]: 7 nM
EC50 [4]: 6 nM
EC50 [5]: 3 nM
EC50 [6]: 33 nM
EC50 [7]: 20 nM
Activity [8]: inactive
EC50 [9]: 352 nM
EC50 [10]: 96 nM
EC50 [11]: 21 nM
EC50 [12]: 11 nM
EC50 [13]: 8 nM
EC50 [14]: 3 nM
EC50 [15]: 3 nM
EC50 [16]: 13 nM
EC50 [17]: 5 nM
Activity [18]: Non-Toxic
EC50 [19]: 10 nM
EC50 [20]: 9 nM
EC50 [21]: 11 nM
EC50 [22]: 3 nM
EC50 [23]: 5 nM
EC50 [24]: 6 nM
EC50 [25]: 10 nM
Activity [26]: < 15%
T1/2 [27]: 4.5 h
Activity [28]: < 15%
EC50 [29]: 4 nM
EC50 [30]: 2 nM
EC50 [31]: 4 nM
EC50 [32]: 40 nM
EC50 [33]: 15 nM
EC50 [34]: 2 nM
Activity [35]: inactive
